ZTA counter = ZTA (EBV) inhibition in EBNA-1 counter-screen; P03206; ZTA-DNA binding, fluorescence polarization; inhibition, % at 11 µM; actives 0.15% (n = 320,000); AID 2234; in the data active means inhibition above about 33%
procasp3 activ = procaspase-3 (human) activation | P42574 | recombinant procaspase-3 D3A, Ac-DEVD-pNA absorbance 405 nm | activation, % at 8.5 µM | actives 0.11% (n = 330,000) | AID 463141;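 active means activation above the mean of all tested compounds plus 3 SD, cut at about 21% in these data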;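 further: 0% = DMSO alone and 100% = DMSO wells spiked with extra 5 µM PC-3 D3A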
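Test system: Procaspase-3 D3A mutant; medium: Zinc-free HEPES/NaCl buffer with 0.01% Triton X-100 at pH 7.4; reagent: DEVD-pNA substrate; doses: one concentration, 8.5 µM nominal, 0.8% DMSO; times: 1 h preincubation plus 2 h reaction at 25 °C; signal: Epi-absorbance at 405 nm of released p-nitroaniline, 0 and 120 min; replicates: singlicate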
GSTO1 counter = counter-screen for RBBP9 inhibitors: inhibitors of human GSTO1; P78417; AID 1974; inhibition, % at 5.96 µM; recombinant GSTO1, activity-based probe fluorescence polarization; actives 1.1% (n = 300,000);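 active means inhibition above the campaign mean inhibition plus 3 SD, cut at about 35% in these data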;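 further: 0% = GSTO1-1 with DMSO and 100% = wells lacking GSTO1-1 enzyme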
Apaf1 inhib = blocks human Apaf-1 apoptosome activity; O14727; reconstituted apoptosome caspase-3 activity, DEVD-Rh110 fluorescence; inhibition, % at 20 µM; actives 0.71% (n = 330,000); AID 489030; active means inhibition of at least 40% at 20 µM;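 further: plate controls were DMSO wells for no effect and DEVD-CHO caspase inhibitor wells for full effect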
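System: reconstituted apoptosome with Apaf-1, cytochrome c, caspase-9, procaspase-3, dATP; Signal: Rh110 fluorescence intensity; Schedule: 30 min compound preincubation, 50 min activation, room temperature; Reagent: cytochrome c trigger plus (Z-DEVD)2-Rh110 caspase-3 substrate.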
EBNA-1 inh = blocks EBNA-1 binding to DNA. EBNA-1 DNA binding, fluorescence polarization. inhibition, % at 14.8 µM. actives 0.34% (n = 300,000); in the data active means inhibition above about 28%
procasp7 counter = counter-screen for procaspase-3 activators: activators of human procaspase-7 | P55210 | recombinant procaspase-7, Ac-DEVD-pNA absorbance 405 nm; D23A/D198A/D206A triple mutant, cannot self-cleave; scale: DMSO 0, 5 µM enzyme 100 | activation, % at 8.5 µM | actives 0.093% (n = 330,000);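 active means percent activation above the screen-wide mean plus 3 SD, cut at about 25% in these data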
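Material: Procaspase-7 triple mutant (PC-7 D3A) | Quantity: 2 µM procaspase-7 mutant as dispensed | Reagent: DEVD-pNA substrate | Times: 1 h preincubation, 2 h reaction | Technique: 405 nm absorbance of p-nitroaniline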
EBNA-1 confirm = EBNA-1 (EBV) inhibition, confirmation; Recombinant EBNA-1 DBD, Cy5-DNA fluorescence polarization; shares compounds with EBNA-1 inh; actives 35% (n = 830); inhibition, % at 14.8 µM; AID 2292;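 active means mean inhibition across replicates above a set limit taken from the earlier primary screen, cut at about 28% in these data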;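 further: plate controls were EBNA-1 protein with DMSO for no effect and wells lacking EBNA-1 for full effect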
ZTA DNA inh trip = counter-screen for EBNA-1 inhibitors: Epstein-Barr virus ZTA inhibitors, triplicate | Zta-ZRE DNA binding, Cy5 fluorescence polarization | inhibition, % at 11.1 µM | shares compounds with EBNA-1 inh | 830 tested, under 10 active;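 active means mean inhibition over triplicates above a set limit taken from the primary EBNA-1 screen, cut at about 37% in these data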;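 further: purified full length Zta protein with Cy5 labeled ZRE DNA probe; 0% = Zta with DMSO and 100% = wells lacking Zta protein; inhibitors lower polarization by freeing the labeled DNA probe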
Active calls of the source: *; . = not tested or not shown. Hits are enriched below; roughly 1.8% of the tested compounds scored in any of these assays.

SMILES	ZTA counter	procasp3 activ	GSTO1 counter	Apaf1 inhib	EBNA-1 inh	procasp7 counter	EBNA-1 confirm	ZTA DNA inh trip
COc1ccc(-c2csc(NC(=S)NC(=O)c3ccc(S(=O)(=O)N(C)C)cc3)n2)cc1OC	15	-3	-3	-30	46*	-2	59*	41*
CCOC(=O)c1c(C)[nH]c(C(=O)OCC(=O)Nc2ccc(OC)c(Cl)c2)c1C	22	0	-1	8	94*	-2	32*	-5
Cc1ccc(C(=O)CN2C(=O)NC3(CCCCCC3)C2=O)c(C)c1	-5	9	7	10	-9	1	.	.
COc1ccc(C(=O)N2C(=O)c3ccc(N)cc3C2=O)cc1	-11	6	8	-20	34*	3	27	-4
CC(C)NC(=O)C1CC(=O)N(c2ccc(F)c(Cl)c2)C1 (configuration not stated)	-18	-6	1	6	32*	5	4	6
O=C(O)c1ccc(OS(=O)(=O)c2ccc(Cl)s2)c(Cl)c1	12	-2	.	1	.	1	.	.
CCCNC(=O)c1ccccc1NC(=O)c1cccc(-n2cnnn2)c1	14	1	.	-3	.	1	.	.
COCCCC1CCN(C(=O)C2CCC(=O)N(CC3CCCCC3)C2)CC1 (configuration not stated)	.	.	.	1	.	.	.	.
CCCc1cc2c(cc1NC(=O)c1ccc(Br)cc1)OCO2	-3	2	3	-5	33*	7	0	-8
Cc1ccccc1OCCn1cc(/C=C(\C#N)C(=O)NCc2ccco2)c2ccccc21	-4	7	-2	5	34*	3	51*	4
O=C(Cn1c(O)c(/C=C2\C=Nc3ccc(Br)cc32)sc1=O)N1CCCC1	-5	20	12	19	29*	20	10	-1
CCC(=O)N1CCc2cc(S(=O)(=O)N3CCCCCC3)ccc21	-3	4	4	0	-9	11	.	.
CN(C)c1ccc(S(=O)(=O)N2CCC(Cc3ccccc3)CC2)cn1	.	-1	.	16	.	-6	.	.
COc1ccccc1NC(=O)Nc1ccnn1C1CCN(C(=O)c2cccnc2)CC1	-13	6	5	0	-1	10	.	.
CC(=O)NC(=S)Nc1ccc(NC(=S)NC(=O)/C=C/c2ccco2)cc1	1	-9	6	-11	43*	6	32*	15
Cn1cc(/C=C2/SC(=O)N(CC(=O)Nc3ccc4c(c3)OCO4)C2=O)c2ccccc21	3	-6	-2	-9	56*	13	64*	14
O=C(CSc1ccc(-c2ccccn2)nn1)Nc1cccc(F)c1	-12	-6	-1	16	9	9	.	.
O=C(NCC1OCCc2ccccc21)c1ccc(NC(=O)c2ccc(Cl)cc2Cl)cc1 (configuration not stated)	4	0	-11	11	70*	10	47*	-2
O=[N+]([O-])c1ccccc1N/N=C\c1ccccc1Cl	-10	-9	-2	4	-2	8	.	.
O=C(CCC(=O)Nc1ccc(Br)cc1)N/N=C/c1ccc(O)cc1	11	9	1	0	28*	-10	1	7
COc1ccccc1-c1cc(C(F)(F)F)nc(NCc2ccco2)n1	26	-1	-3	20	40*	-4	0	3
